Bioassay records deposited in PubChem BioAssay by Sanford-Burnham Center for Chemical Genomics.
Hits are enriched below; roughly 1.7% of the tested compounds scored in any of these assays.
LMPTP block – blocks human LMPTP phosphatase. P24666. recombinant LMPTP-A, OMFP fluorogenic substrate, fluorescence intensity. actives 0.22% (n = 360,000). AID 651560. inhibition, % at 20 µM;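 active = compounds that cut the enzyme signal by at least half of the control window in the single-dose screen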;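 also: plate controls were DMSO wells with enzyme plus substrate for no effect and substrate without enzyme for full effect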
Target sequence (P24666 whole entry, looked up): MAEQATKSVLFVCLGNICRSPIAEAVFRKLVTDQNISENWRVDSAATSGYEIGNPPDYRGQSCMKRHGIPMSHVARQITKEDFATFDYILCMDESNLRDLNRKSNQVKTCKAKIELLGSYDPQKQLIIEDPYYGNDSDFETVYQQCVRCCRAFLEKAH
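Test system: LMPTP-A, protein tyrosine phosphatase of low molecular weight; Input: 0.625 nM enzyme; Incubation: 50 min dark incubation at room temperature; Signal: endpoint fluorescence intensity from OMFP dephosphorylation; Read-out basis: % inhibition versus control wells.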
SUMO1-SIM PPI – alters human SUMO1 binding to SIM partners; P63165; SUMO1 binding to a labelled peptide, TR-FRET, 1 h; inhibition, % at 20 µM; actives 0.33% (n = 360,000); AID 602429; in the data active = inhibition above about 37%
Target sequence (P63165 whole entry, looked up): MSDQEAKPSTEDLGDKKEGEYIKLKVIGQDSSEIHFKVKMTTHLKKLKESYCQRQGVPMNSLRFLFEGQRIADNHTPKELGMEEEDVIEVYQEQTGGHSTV
Scp-1 inhibitor – blocks human Scp-1 phosphatase activity | Q9GZU7 | Recombinant Scp1, phosphopeptide, malachite green phosphate absorbance | inhibition, % at 20 µM | actives 0.88% (n = 340,000) | AID 493091;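 active = inhibition above about 50% at 20 µM, limit read from the data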;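 also: plate controls were DMSO wells with enzyme for no effect and wells lacking enzyme for full effect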
Target sequence (Q9GZU7 76-261 limits assumed): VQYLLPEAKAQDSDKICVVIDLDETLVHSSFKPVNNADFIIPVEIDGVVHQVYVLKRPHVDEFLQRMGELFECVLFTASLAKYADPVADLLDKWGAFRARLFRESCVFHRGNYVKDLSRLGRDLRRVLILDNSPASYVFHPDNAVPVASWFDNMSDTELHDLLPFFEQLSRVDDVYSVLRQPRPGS
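Material: truncated SCP-1 phosphatase (76-261aa) / Buffer or medium: 50 mM Tris acetate pH 5.5, 0.005% Tween-20, 10 mM MgCl2 / Compound dosing: one concentration, 20 µM, with 1.0% DMSO / Incubation: 45 min room-temperature reaction, 5 min colour, 30 min stabiliser / Detection: colorimetric free-phosphate detection, absorbance 630 nm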
STEP inh – inhibitors of human striatal-enriched phosphatase STEP; P54829; actives 0.25% (n = 360,000); inhibition, % at 20 µM; recombinant STEP, OMFP fluorogenic substrate, fluorescence;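 active = inhibition at 20 µM, scaled per plate between control wells, above about 37%, limit read from the data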;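 also: 0% = DMSO with enzyme and substrate and 100% = substrate only without enzyme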
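System: STEP phosphatase, cell-free reaction; Buffer or medium: Bis-Tris pH 6.0 buffer with DTT, detergent; Incubation: 20 min at room temperature, dark; Measured by: fluorescence, 480/540 nm.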
DNMT1 block – blocks human DNA methyltransferase DNMT1; P26358; DNMT1 molecular beacon, Hinp1I cleavage, fluorescence; inhibition (reported as % activation of signal), % at 10 µM; actives 0.83% (n = 360,000); AID 588458; in the data active = inhibition above about 50%
* = called active by the depositor; nt = not tested or not shown.

SMILES	LMPTP block	SUMO1-SIM PPI	Scp-1 inhibitor	STEP inh	DNMT1 block
CCOC(=O)c1ccc2c(c1)n(CCO)c(C)[n+]2CC	-0.9	-4.3	44.8	-4.1	1.5
CCC(CO)Oc1cc(NC(=O)c2ccccc2C)c2ncn(C(C)C)c2c1 (centres undefined)	-2.1	50.0*	-5.9	-3.0	-45.9
CCCC(C)C(=O)Nc1nc(C)c(-c2csc(Nc3cc(Cl)ccc3C)n2)s1 (centres undefined)	-0.8	77.6*	7.5	-1.7	-27.9
C#CCOCCOCCOCCNc1nc(N2CCN(C(=O)CCCCCCCCCCNC(=O)Cn3cc(C[C@@H](C)O)nn3)CC2)nc(N2CCN(C(=O)CCCCCCCCCCNC(=O)[C@H](CCCN=C(N)N)n3cc(C[C@@H](C)CC)nn3)CC2)n1	13.4	105.5*	25.0	5.3	-108.0
Cc1cc(/C=N/NC(=O)C(O)(c2ccccc2)c2ccccc2)c(C)n1-c1cccc(C(=O)O)c1	1.9	26.6	26.7	2.6	53.9*
O=C(N/N=C/c1ccc(-c2ccc(Cl)c(C(=O)O)c2)o1)c1cc2c(ccc3ccccc32)o1	7.8	20.9	88.8*	27.7	32.4
CC(C)[C@H]1CN=C2N(C[C@H](C)NC(=O)CCC3CCCCC3)[C@H](Cc3ccc(O)cc3)CN21	12.6	52.8*	10.2	23.4	-1.0
O=C(O)C1Nc2c(Cl)cc(Cl)cc2C2C=CCC12 (centres undefined)	87.5*	103.0*	72.4*	41.2*	88.1*
O=c1cc(-c2ccc(O)c(O)c2)oc2c1ccc1ccccc12	15.2	75.2*	1.5	4.3	0.6
O=C(Nc1ccccc1)Nc1nnc(-c2ccccc2)s1	-1.8	1.4	0.9	0.0	20.2
CC(=O)Nc1ccc(N/C(C)=C/C(=O)c2cccnc2)cc1	-1.1	-3.3	-1.4	1.8	5.2
O=C(NCc1cc(C(F)(F)F)ccc1Cl)c1cccc2c1C(=O)c1ccc(N3CCC(N4CCCCC4)CC3)cc1S2(=O)=O	21.0	64.2*	nt	1.1	7.3
COc1ccc(Cc2c(-c3ccco3)nc3c(C)cc(Br)cn23)c(C)c1	3.6	-16.1	nt	-2.5	-9.0
Cc1ccc(S(=O)(=O)N2CC3=C(C2)C2CC2(C)C3)cc1 (centres undefined)	2.5	9.5	nt	nt	nt
CC(C)CCN1C(=O)c2cccc3c(N)ccc(c23)C1=O	-5.1	-90.4	-6.6	-113.9	122.4*
COCC(=O)OC1CCn2c1nc1c2C(=O)C(C)=C(NC(C)=O)C1=O (centres undefined)	4.8	18.6	4.0	2.1	87.7*
CCn1cc(C(=O)O)c(=O)c2cnc(N3CCN(C(=S)Nc4ccccc4)CC3)nc21	1.5	13.1	-7.2	1.0	-5.4
OC(COCc1ccccc1)CN1CCCCC1 (centres undefined)	-2.1	-1.7	6.8	-1.1	2.2
O=C(CCNS(=O)(=O)c1ccc(Br)cc1)NCCc1ccccc1	-1.2	-0.9	-5.2	-0.2	-1.4
CC(C)=C(NC(=O)c1ccccc1)C(=O)NCCc1nc2ccccc2[nH]1	-0.2	-1.3	-6.2	-1.9	2.9
Nc1cc2[nH]c(=O)c3ccccc3c2cc1[N+](=O)[O-]	2.7	50.2*	-5.3	1.2	-0.5
COc1ccc(-c2cc(=O)oc3cc(OC(C)C(=O)NCc4ccccn4)ccc23)cc1 (centres undefined)	-0.1	-21.3	-1.3	0.3	1.0
COc1ccc(-c2cc(=O)c3c(C)cc(O)cc3o2)cc1	18.1	45.1*	46.8	2.7	8.2
Cc1cccc(-n2nc3c(c2NC(=O)c2ccco2)CSC3)c1C	3.8	6.4	49.7	2.2	86.5*
C=CCN(CC=C)S(=O)(=O)c1ncn[nH]1	-2.9	43.6*	0.5	1.5	41.4
SMILES	LMPTP block	SUMO1-SIM PPI	Scp-1 inhibitor	STEP inh	DNMT1 block
CCCCCCCCC(=O)N1CCN(c2cc3c(cc2F)c(=O)c(C(=O)O)cn3CC)CC1	15.5	1.3	-9.7	2.0	-3.5
Cc1ccc2oc(-c3ccc(NC(=O)c4ccncc4)cc3O)nc2c1	3.7	-4.9	4.6	-1.1	33.9
O=C(CSc1nnc(-c2ccco2)c(-c2ccco2)n1)c1ccccc1	8.0	29.9	45.0	5.4	84.7*
COc1cc(OC)cc(C(=O)Nc2ccc(N3CCN(C(=O)c4cccs4)CC3)cc2)c1	2.6	42.3*	-2.4	3.1	-4.3
Cn1c(=O)n(C)c2cc(N3CCOCC3)c(NC(=O)c3ccc(F)cc3)cc21	-1.3	48.8*	-2.2	-1.9	3.5
Cc1ccc(-c2cc(C(=O)N/N=C/c3ccccc3)n[nH]2)o1	0.1	-0.6	-9.6	-1.2	1.3
